Activity calls are given as the source filed them. The rule behind the calls is not given here.
Legend:
[1] = target: Beta-secretase 1 (Homo sapiens) (UniProt P56817); test: Inhibition of BACE1 (unknown origin) using MCA-SEVNLDAEFRK(Dnp)-RR-NH2 substrate assessed as residual activity at 10 uM incubated for 15 mins prior to substrate addition measured for 2 hrs
Procedure, shortened: (§1)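 Protease panel screen: enzyme and test inhibitor preincubated 15 min in the enzyme's reaction buffer, then substrate added. Reaction followed for 2 h, and activity was taken from the initial linear portion of the progress-curve slope. Enzyme, substrate, buffer and detection conditions for each target are given only in the paper's supporting table.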

[2] = target: Plasminogen (Homo sapiens) (UniProt P00747); test: Inhibition of Plasmin (unknown origin) using H-D-CHA -Ala-Arg-AMC.2AcOH substrate assessed as residual activity at 10 uM incubated for 15 mins prior to substrate addition measured for 2 hrs
Procedure, shortened: (§2)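 Protease panel screen: enzyme and inhibitor preincubated 15 min in reaction buffer, then substrate added; reaction followed for 2 h and the initial linear part of the progress curve used for activity. Enzyme, substrate, buffer and detection details are given only in a supporting table.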

[3] = target: Matrix metalloproteinase-9 (Homo sapiens) (UniProt P14780); test: Inhibition of MMP9 (unknown origin) using (5-FAM/QXLTM) FRET peptide substrate assessed as residual activity at 10 uM incubated for 15 mins prior to substrate addition measured for 2 hrs; procedure, shortened: as §2
[4] = target: Coagulation factor X (Homo sapiens) (UniProt P00742); test: Inhibition of Factor-10a (unknown origin) using CH3SO2-D-CHA-Gly-Arg-AMC-AcOH substrate assessed as residual activity at 10 uM incubated for 15 mins prior to substrate addition measured for 2 hrs; procedure, shortened: as §1
[5] = target: T1, Neutrophil elastase (Homo sapiens) (UniProt P08246); details: 10 uM
T1 sequence (whole entry): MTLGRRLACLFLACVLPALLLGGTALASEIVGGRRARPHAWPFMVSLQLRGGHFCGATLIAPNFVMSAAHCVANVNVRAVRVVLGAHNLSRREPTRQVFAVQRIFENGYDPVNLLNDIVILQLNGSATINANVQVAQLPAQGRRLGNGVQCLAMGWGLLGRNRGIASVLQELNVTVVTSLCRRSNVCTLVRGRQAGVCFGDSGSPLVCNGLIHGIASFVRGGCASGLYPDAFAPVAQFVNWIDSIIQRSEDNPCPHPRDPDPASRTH

[6] = target: Coagulation factor VII (Homo sapiens) (UniProt P08709); test: Inhibition of Factor-7a (unknown origin) using Z-VVR-AMC substrate assessed as residual activity at 10 uM incubated for 15 mins prior to substrate addition measured for 2 hrs; procedure, shortened: as §1
[7] = target: T1, Neutrophil elastase (Homo sapiens); details: BEAS2B, 10 uM
[8] = target: Plasma kallikrein (Homo sapiens) (UniProt P03952); test: Inhibition of Plasma Kallikrein (unknown origin) using Z-FR-AMC substrate assessed as residual activity at 10 uM incubated for 15 mins prior to substrate addition measured for 2 hrs; procedure, shortened: as §2
[9] = target: Stromelysin-3 (Homo sapiens) (UniProt P24347); test: Inhibition of MMP11 (unknown origin) using (5-FAM/QXLTM) FRET peptide substrate assessed as residual activity at 10 uM incubated for 15 mins prior to substrate addition measured for 2 hrs; procedure, shortened: as §1
Hepacivirus hominis = test: Inhibition of Hepatitis C virus NS3/4A protease using Anaspec EnzoLyte substrate assessed as residual activity at 10 uM incubated for 15 mins prior to substrate addition measured for 2 hrs; procedure, shortened: as §1
[10] = target: Vitamin K-dependent protein C (Homo sapiens) (UniProt P04070); test: Inhibition of Activated Protein C (unknown origin) using Boc-DVLR-ANSNH-C4H9 substrate assessed as residual activity at 10 uM incubated for 15 mins prior to substrate addition measured for 2 hrs; procedure, shortened: as §1
Kallikrein-5 = Kallikrein-5 (Homo sapiens, UniProt Q9Y337); test: Inhibition of Kallikrein-5 (unknown origin) using Z-VVR-AMC substrate incubated for 15 mins prior to substrate addition measured for 2 hrs; procedure, shortened: as §1
[11] = target: Cathepsin S (Homo sapiens) (UniProt P25774); test: Inhibition of Cathepsin S (unknown origin) using Z-FR-AMC substrate assessed as residual activity at 10 uM incubated for 15 mins prior to substrate addition measured for 2 hrs; procedure, shortened: as §1
[12] = target: T1, Neutrophil elastase (Homo sapiens); details: 10 uM; remark: listed apart in the source
[13] = target: Tissue-type plasminogen activator (Homo sapiens) (UniProt P00750); test: Inhibition of tPA (unknown origin) using Z-GPR-AMC substrate assessed as residual activity at 10 uM incubated for 15 mins prior to substrate addition measured for 2 hrs; procedure, shortened: as §2
[14] = target: T1, Neutrophil elastase (Homo sapiens); details: 10 uM; remark: listed apart in the source
Coagulation factor XI = Coagulation factor XI (Homo sapiens, UniProt P03951); test: Inhibition of Factor-11a (unknown origin) using (Boc-Glu(OBzl)-Ala-Arg)-MCA substrate incubated for 15 mins prior to substrate addition measured for 2 hrs; procedure, shortened: as §1
Chymase = Chymase (Homo sapiens, UniProt P23946); test: Inhibition of Chymase (unknown origin) using Suc-AAPF-AMC substrate incubated for 15 mins prior to substrate addition measured for 2 hrs; procedure, shortened: as §1
Trypsin = Trypsin (Homo sapiens, UniProt P07477+P07478+P35030); test: Inhibition of Trypsin (unknown origin) using H-D-CHA -Ala-Arg-AMC.2AcOH substrate incubated for 15 mins prior to substrate addition measured for 2 hrs; format: protein assay; procedure, shortened: as §2
Homo sapiens = species: Homo sapiens; test: Inhibition of Thrombin alpha (unknown origin) using H-D-CHA -Ala-Arg-AMC.2AcOH substrate assessed as residual activity at 10 uM incubated for 15 mins prior to substrate addition measured for 2 hrs; procedure, shortened: as §2
[15] = target: T1, Neutrophil elastase (Homo sapiens); details: 10 uM; remark: listed apart in the source

Sequence of Kallikrein-5 (Q9Y337 whole entry): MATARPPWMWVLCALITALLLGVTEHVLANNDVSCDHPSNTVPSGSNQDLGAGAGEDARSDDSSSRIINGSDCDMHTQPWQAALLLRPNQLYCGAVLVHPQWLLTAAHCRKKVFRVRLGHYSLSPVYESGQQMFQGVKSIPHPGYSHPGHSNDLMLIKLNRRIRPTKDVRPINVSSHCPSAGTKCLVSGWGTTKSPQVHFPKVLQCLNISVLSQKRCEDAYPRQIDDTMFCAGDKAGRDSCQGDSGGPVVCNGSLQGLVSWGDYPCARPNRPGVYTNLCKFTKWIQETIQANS
Sequence of Beta-secretase 1 (Homo sapiens) (P56817 whole entry): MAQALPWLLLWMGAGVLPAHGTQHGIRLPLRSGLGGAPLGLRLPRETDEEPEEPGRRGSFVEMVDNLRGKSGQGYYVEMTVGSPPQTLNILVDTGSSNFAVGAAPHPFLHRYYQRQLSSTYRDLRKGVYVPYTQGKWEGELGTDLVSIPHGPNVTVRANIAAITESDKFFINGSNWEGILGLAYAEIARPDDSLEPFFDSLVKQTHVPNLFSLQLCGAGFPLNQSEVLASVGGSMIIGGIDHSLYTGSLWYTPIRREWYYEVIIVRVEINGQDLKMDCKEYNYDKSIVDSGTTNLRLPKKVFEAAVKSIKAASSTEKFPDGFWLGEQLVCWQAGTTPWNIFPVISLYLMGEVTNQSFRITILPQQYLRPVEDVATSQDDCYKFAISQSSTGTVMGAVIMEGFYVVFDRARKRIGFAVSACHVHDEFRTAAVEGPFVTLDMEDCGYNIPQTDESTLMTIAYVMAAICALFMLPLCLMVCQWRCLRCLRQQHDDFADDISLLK
Sequence of Tissue-type plasminogen activator (Homo sapiens) (P00750 36-562 limits assumed): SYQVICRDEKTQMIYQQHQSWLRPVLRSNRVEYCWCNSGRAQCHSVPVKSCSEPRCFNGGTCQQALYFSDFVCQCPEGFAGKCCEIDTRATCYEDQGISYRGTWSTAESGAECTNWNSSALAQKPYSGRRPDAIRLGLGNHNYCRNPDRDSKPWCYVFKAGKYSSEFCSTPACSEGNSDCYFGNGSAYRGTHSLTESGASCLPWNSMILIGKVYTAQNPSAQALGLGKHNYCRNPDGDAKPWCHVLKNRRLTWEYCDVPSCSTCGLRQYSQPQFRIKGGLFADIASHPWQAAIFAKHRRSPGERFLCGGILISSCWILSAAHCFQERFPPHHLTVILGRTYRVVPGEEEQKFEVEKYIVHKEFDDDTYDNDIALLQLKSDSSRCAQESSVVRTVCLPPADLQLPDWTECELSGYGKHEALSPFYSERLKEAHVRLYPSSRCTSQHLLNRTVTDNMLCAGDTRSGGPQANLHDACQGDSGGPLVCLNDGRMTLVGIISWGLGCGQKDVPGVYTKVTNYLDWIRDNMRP
Sequence of Coagulation factor X (Homo sapiens) (P00742 41-179 limits assumed): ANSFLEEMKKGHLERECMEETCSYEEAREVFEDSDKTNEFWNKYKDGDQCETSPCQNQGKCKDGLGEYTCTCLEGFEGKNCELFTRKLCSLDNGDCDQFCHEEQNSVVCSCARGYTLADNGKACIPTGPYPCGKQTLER
Sequence of Coagulation factor X (Homo sapiens) (P00742 235-488 limits assumed): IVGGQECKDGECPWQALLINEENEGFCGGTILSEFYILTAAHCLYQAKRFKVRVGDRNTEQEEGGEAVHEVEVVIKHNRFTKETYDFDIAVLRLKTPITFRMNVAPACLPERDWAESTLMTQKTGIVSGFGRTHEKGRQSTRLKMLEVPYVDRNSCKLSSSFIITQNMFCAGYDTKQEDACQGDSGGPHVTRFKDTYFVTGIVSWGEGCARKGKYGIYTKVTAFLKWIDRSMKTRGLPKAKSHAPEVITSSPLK
Sequence of Coagulation factor XI (P03951 19-387 limits assumed): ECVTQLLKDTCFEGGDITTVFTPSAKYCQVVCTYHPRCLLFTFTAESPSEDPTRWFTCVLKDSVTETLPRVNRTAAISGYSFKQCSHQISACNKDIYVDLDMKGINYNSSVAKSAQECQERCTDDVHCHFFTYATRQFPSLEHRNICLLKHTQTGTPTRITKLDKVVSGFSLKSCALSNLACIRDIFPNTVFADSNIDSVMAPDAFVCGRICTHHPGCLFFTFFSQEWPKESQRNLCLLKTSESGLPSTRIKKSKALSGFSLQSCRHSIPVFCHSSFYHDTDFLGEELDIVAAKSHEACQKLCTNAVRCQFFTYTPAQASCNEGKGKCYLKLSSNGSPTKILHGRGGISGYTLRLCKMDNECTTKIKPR
Sequence of Coagulation factor XI (P03951 388-625 limits assumed): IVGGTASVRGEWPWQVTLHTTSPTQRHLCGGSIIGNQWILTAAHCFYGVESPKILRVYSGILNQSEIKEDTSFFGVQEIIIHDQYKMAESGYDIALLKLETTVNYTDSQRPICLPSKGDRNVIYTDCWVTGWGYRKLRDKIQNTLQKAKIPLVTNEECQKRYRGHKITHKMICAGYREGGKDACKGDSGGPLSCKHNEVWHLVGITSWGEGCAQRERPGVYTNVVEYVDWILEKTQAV
Sequence of Chymase (P23946 whole entry): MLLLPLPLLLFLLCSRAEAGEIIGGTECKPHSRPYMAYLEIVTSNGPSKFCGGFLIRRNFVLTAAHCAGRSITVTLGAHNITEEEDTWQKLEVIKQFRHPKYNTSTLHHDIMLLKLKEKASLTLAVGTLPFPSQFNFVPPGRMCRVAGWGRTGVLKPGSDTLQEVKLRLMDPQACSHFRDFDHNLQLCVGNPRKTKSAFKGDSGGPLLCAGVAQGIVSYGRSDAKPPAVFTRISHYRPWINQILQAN
Sequence of Matrix metalloproteinase-9 (Homo sapiens) (P14780 whole entry): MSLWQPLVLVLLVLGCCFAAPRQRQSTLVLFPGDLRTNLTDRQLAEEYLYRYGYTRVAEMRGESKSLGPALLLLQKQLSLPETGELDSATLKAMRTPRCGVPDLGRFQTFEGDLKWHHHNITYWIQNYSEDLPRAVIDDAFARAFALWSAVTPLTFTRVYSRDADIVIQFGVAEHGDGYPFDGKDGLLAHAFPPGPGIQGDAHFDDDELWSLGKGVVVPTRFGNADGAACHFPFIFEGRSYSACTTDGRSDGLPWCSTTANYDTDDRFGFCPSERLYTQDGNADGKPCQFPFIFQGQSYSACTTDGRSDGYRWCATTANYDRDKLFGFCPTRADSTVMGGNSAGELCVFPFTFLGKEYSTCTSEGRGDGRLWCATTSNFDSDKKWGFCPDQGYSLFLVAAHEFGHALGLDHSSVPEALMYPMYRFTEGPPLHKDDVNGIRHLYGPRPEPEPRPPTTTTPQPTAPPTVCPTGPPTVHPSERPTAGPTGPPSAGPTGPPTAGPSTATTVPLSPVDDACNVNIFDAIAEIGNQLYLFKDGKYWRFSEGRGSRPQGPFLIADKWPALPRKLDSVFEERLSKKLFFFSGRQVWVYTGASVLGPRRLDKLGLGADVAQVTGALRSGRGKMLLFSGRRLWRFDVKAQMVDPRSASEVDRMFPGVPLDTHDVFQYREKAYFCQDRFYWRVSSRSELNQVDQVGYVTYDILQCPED
Sequence of Coagulation factor VII (Homo sapiens) (P08709 61-212 limits assumed): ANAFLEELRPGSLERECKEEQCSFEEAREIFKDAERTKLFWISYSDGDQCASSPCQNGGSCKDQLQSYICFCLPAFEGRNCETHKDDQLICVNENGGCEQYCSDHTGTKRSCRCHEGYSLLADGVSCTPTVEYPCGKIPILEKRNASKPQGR
Sequence of Coagulation factor VII (Homo sapiens) (P08709 213-466 limits assumed): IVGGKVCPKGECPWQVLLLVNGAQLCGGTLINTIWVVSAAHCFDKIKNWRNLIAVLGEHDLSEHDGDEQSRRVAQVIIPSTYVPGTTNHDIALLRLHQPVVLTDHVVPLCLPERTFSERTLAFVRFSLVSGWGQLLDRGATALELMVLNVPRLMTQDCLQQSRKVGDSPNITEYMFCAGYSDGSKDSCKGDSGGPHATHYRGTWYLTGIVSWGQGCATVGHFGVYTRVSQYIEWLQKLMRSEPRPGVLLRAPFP
Sequence of Plasminogen (Homo sapiens) (P00747 97-580 limits assumed): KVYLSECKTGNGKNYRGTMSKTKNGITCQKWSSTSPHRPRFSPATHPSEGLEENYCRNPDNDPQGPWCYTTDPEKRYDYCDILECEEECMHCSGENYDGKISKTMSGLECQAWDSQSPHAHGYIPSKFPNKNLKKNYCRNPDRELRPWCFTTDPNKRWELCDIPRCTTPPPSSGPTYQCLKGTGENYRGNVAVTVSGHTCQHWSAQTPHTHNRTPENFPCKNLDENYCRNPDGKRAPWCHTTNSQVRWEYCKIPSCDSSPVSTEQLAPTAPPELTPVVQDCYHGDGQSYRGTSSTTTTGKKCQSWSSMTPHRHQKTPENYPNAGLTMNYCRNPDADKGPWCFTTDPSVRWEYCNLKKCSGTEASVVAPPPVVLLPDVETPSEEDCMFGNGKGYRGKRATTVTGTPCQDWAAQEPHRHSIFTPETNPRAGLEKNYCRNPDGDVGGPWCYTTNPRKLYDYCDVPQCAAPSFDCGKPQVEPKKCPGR
Sequence of Plasminogen (Homo sapiens) (P00747 581-810 limits assumed): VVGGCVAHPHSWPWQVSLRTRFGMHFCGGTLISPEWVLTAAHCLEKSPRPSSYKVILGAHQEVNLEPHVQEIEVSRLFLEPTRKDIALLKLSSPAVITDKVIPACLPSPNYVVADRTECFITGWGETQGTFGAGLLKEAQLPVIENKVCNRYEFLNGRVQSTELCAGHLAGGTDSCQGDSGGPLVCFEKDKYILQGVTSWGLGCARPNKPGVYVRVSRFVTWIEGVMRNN
Sequence of Stromelysin-3 (Homo sapiens) (P24347 whole entry): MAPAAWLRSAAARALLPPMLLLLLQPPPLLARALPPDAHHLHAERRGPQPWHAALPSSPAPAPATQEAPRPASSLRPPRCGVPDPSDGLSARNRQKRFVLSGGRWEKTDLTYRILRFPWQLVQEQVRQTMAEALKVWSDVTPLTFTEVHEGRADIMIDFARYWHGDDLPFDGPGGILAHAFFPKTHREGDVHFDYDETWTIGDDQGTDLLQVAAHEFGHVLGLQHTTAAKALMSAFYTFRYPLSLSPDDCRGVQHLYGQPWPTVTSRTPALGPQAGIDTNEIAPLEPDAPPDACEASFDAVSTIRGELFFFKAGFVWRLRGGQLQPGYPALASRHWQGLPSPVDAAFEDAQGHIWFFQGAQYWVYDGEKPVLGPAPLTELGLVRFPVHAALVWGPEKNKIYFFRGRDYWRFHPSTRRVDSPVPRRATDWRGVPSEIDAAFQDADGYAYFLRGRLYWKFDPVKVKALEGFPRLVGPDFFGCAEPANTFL

C/C=C1\NC(=O)[C@@H](NC(=O)[C@@H](NC(=O)[C@@H](COS(=O)(=O)[O-])OC)C(C)C)[C@@H](C)OC(=O)[C@H]([C@H](C)CC)NC(=O)[C@H](Cc2ccccc2)N(C)C(=O)[C@H](Cc2ccccc2)N2C(=O)[C@H](CC[C@H]2O)NC1=O.[Na+] [Symplostatin 5] showed an Activity [1] of 100%, an Activity [2] of 100% and an Activity [3] of 100%. For the same compound, the Activity [4] was 100%, the inhibition [5] was “Active” and the Activity [6] was 100%. The inhibition [7] was “Active”, the Activity [8] was 50% and the Activity [9] was 100%. The Activity (Hepacivirus hominis) was 100%, the Activity [10] was 100% and the IC50 (Kallikrein-5) was under 10 µM. For the same compound, the Activity [11] was 100%, the inhibition [12] was “Active” and the Activity [13] was 100%. For the same compound, the inhibition [14] was “inactive”, the IC50 (Coagulation factor XI) was under 10 µM and the IC50 (Chymase) was under 10 µM. For the same compound, the pIC50 (Trypsin) was over 5, the Activity (Homo sapiens) was 100% and the inhibition [15] was “Active”.

Reference: ChEMBL document CHEMBL2331221, “Potent elastase inhibitors from cyanobacteria: structural basis and mechanisms mediating cytoprotective and anti-inflammatory effects in bronchial epithelial cells” (J Med Chem, 2013)
